Source: ChEMBL document CHEMBL1955763, “Antimicrobial activity of sulfonamides containing 5-chloro-2-hydroxybenzaldehyde and 5-chloro-2-hydroxybenzoic acid scaffold” (Eur J Med Chem, 2012)
≈ marks a conversion by molar mass, not a printed value.

Key:
[1] = test system: Mycobacterium avium; test: Antimycobacterial activity against isoniazid-, rifampicin-, ofloxacin-, ethambutol-resistant Mycobacterium avium 330/88 after 14 days; format: functional; settings: 330/88, 336 h
Summary of the method: (§1)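 Micromethod in Sula semisynthetic medium, with compounds added as DMSO solutions over a two-fold series from 1000 down to 1. Inoculum for M. avium 330/88 was a 10⁻⁵ dilution. Plates were incubated at 37 °C and MIC was read after 14 and 21 days.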

[2] = test system: Mycobacterium kansasii; test: Antimycobacterial activity against Mycobacterium kansasii 235/80 after 7 days; format: functional; settings: 235/80, 168 h
Summary of the method: (§2)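 Micromethod MIC in Sula semisynthetic medium, with compounds added as DMSO solutions at […]. Incubation at 37 °C. Inocula: M. kansasii 235/80 at dilution 10⁻⁴, clinical isolate 6509/96 at 10⁻⁵.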

[3] = test system: Staphylococcus aureus; test: Antibacterial activity against Staphylococcus aureus CCM 4516/08 after 24 hrs by broth microdilution method; format: functional; settings: CCM 4516/08, 24 h
Summary of the method: (§3)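 Microdilution broth method modified from M07-A07, in Mueller-Hinton broth at pH 7.4 (±0.2). Compounds were dissolved in DMSO. Inoculum was made in sterile water to 0.5 McFarland (1.5 × 10⁸ CFU/mL). MIC was taken as IC₉₀, meaning ≥90% growth reduction versus the drug-free control. Growth was read visually and by absorbance at 540 nm.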

[4] = test system: Staphylococcus epidermidis; test: Antibacterial activity against methicillin-resistant Staphylococcus epidermidis H 6966/08 after 48 hrs by broth microdilution method; format: functional; settings: H 6966/08, 48 h; summary of the method: as §3
[5] = Selectivity ratio of IC50 for human HepG2 cell sto MIC100 for Mycobacterium kansasii 235/80; format: functional
[6] = test system: Mycobacterium tuberculosis; test: Antimycobacterial activity against Mycobacterium tuberculosis H37Rv 331/88 after 21 days; format: functional; settings: H37Rv 331/88, 504 h; summary of the method: as §1
[7] = test system: Pseudomonas aeruginosa; test: Antibacterial activity against Pseudomonas aeruginosa CCM 1961 after 24 hrs by broth microdilution method; format: functional; settings: CCM 1961, 24 h
Summary of the method: (§4)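 Broth microdilution modified from standard M07-A07 in Mueller-Hinton broth at pH 7.4 (±0.2). Compounds were dissolved in DMSO. Inoculum in sterile water was adjusted to 0.5 McFarland (1.5 × 10⁸ CFU/mL). MIC was taken as IC₉₀, i.e. ≥90% growth reduction versus control, read visually and spectrophotometrically at 540 nm.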

[8] = test system: Mycobacterium kansasii; test: Antimycobacterial activity against Mycobacterium kansasii 6509/96 after 7 days; format: functional; settings: 6509/96, 168 h; summary of the method: as §2
[9] = Selectivity ratio of IC50 for human HepG2 cell sto MIC100 for Mycobacterium kansasii 6509/96; format: functional
[10] = test system: Mycobacterium avium; test: Antimycobacterial activity against isoniazid-, rifampicin-, ofloxacin-, ethambutol-resistant Mycobacterium avium 330/88 after 21 days; format: functional; settings: 330/88, 504 h; summary of the method: as §1
[11] = test system: Staphylococcus aureus; test: Antibacterial activity against Staphylococcus aureus CCM 4516/08 after 48 hrs by broth microdilution method; format: functional; settings: CCM 4516/08, 48 h; summary of the method: as §4
[12] = Selectivity ratio of IC50 for human HepG2 cell sto MIC90 for Staphylococcus aureus CCM 4516/08; format: functional
[13] = test system: Klebsiella pneumoniae; test: Antibacterial activity against Klebsiella pneumoniae D 11750/08 after 24 hrs by broth microdilution method; format: functional; settings: D 11750/08, 24 h; summary of the method: as §4
[14] = test system: Mycobacterium kansasii; test: Antimycobacterial activity against Mycobacterium kansasii 6509/96 after 21 days; format: functional; settings: 6509/96, 504 h; summary of the method: as §2
[15] = test system: HepG2; test: Cytotoxicity against human HepG2 cells after 24 hrs by MTS assay; format: cell-based; settings: HepG2, 24 h
Summary of the method: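 Hep G2 human liver cells (passage 3–4), 10 000 per well, in MEM with 1% glutamine, 10% fetal serum and 1% non-essential amino acids. Compounds were added from DMSO at eight increasing concentrations in quadruplicate. Exposure was 24 h at 37 °C in 5% CO₂, then MTS reagent for 1.5 h. Formazan was read at 490 nm and IC₅₀ derived as 50% of control viability.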

[16] = test system: Mycobacterium kansasii; test: Antimycobacterial activity against Mycobacterium kansasii 235/80 after 14 days; format: functional; settings: 235/80, 336 h; summary of the method: as §2
[17] = test system: Mycobacterium tuberculosis; test: Antimycobacterial activity against Mycobacterium tuberculosis H37Rv 331/88 after 14 days; format: functional; settings: H37Rv 331/88, 336 h
[18] = test system: Staphylococcus aureus; test: Antibacterial activity against methicillin-resistant Staphylococcus aureus H 5996/08 after 24 hrs by broth microdilution method; format: functional; settings: H 5996/08, 24 h; summary of the method: as §3
[19] = test system: Mycobacterium kansasii; test: Antimycobacterial activity against Mycobacterium kansasii 235/80 after 21 days; format: functional; settings: 235/80, 504 h; summary of the method: as §2
[20] = test system: Mycobacterium avium complex sp.; test: Antimycobacterial activity against Mycobacterium avium complex; format: functional
[21] = test system: Staphylococcus epidermidis; test: Antibacterial activity against methicillin-resistant Staphylococcus epidermidis H 6966/08 after 24 hrs by broth microdilution method; format: functional; settings: H 6966/08, 24 h; summary of the method: as §3
[22] = test system: Escherichia coli; test: Antibacterial activity against Escherichia coli CCM 4517 after 24 hrs by broth microdilution method; format: functional; settings: CCM 4517, 24 h; summary of the method: as §4
[23] = test system: Aspergillus fumigatus; test: Antifungal activity against Aspergillus fumigatus 231 after 24 hrs by broth microdilution method; format: functional; settings: Aspergillus fumigatus, 231, 24 h
Summary of the method: (§5)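 Microdilution broth per CLSI M27-A3 (yeasts) or M38-A2 (moulds) in RPMI 1640 with glutamine, buffered to pH 7.0 with 0.165 mol MOPS. Compounds were in DMSO. Final inoculum was 5 × 10³ ± 0.2 CFU/mL. Other conditions matched the antibacterial assay, with MIC as IC₉₀ read visually and at 540 nm. Determined twice, in duplicate.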

[24] = test system: Klebsiella pneumoniae; test: Antibacterial activity against ESBL-positive Klebsiella pneumoniae J 14368/08 after 24 hrs by broth microdilution method; format: functional; settings: J 14368/08, 24 h; summary of the method: as §4
[25] = test system: Staphylococcus aureus; test: Antibacterial activity against methicillin-resistant Staphylococcus aureus H 5996/08 after 48 hrs by broth microdilution method; format: functional; settings: H 5996/08, 48 h; summary of the method: as §3
[26] = test system: Mycobacterium kansasii; test: Antimycobacterial activity against Mycobacterium kansasii 6509/96 after 14 days; format: functional; settings: 6509/96, 336 h; summary of the method: as §2
[27] = Selectivity ratio of IC50 for human HepG2 cell sto MIC90 for methicillin-resistant Staphylococcus aureus H 5996/08; format: functional
[28] = test system: Candida albicans; test: Antifungal activity against Candida albicans ATCC 44857 after 24 hrs by broth microdilution method; format: functional; settings: ATCC 44857, 24 h; summary of the method: as §5
[29] = test system: Trichophyton mentagrophytes; test: Antifungal activity against Trichophyton mentagrophytes 445 after 24 hrs by broth microdilution method; format: functional; settings: Trichophyton mentagrophytes, 445, 24 h
[30] = test system: Candida tropicalis; test: Antifungal activity against Candida tropicalis 156 after 24 hrs by broth microdilution method; format: functional; settings: Candida tropicalis, 156, 24 h; summary of the method: as §5
[31] = test system: Nakaseomyces glabratus; test: Antifungal activity against Candida glabrata 20/I after 24 hrs by broth microdilution method; format: functional; summary of the method: as §5
[32] = test system: Trichosporon asahii; test: Antifungal activity against Trichosporon asahii 1188 after 24 hrs by broth microdilution method; format: functional; settings: Trichosporon asahii, 1188, 24 h; summary of the method: as §5
[33] = test system: Pichia kudriavzevii; test: Antifungal activity against Candida krusei E58 after 24 hrs by broth microdilution method; format: functional; settings: E58, 24 h; summary of the method: as §5
[34] = test system: Lichtheimia corymbifera; test: Antifungal activity against Absidia corymbifera 272 after 24 hrs by broth microdilution method; format: functional; settings: Lichtheimia corymbifera, 272, 24 h; summary of the method: as §5

Compound | MIC [1] [µM] | MIC [2] [µM] | MIC [3] [µM] | MIC [4] [µM] | Ratio [5] | MIC [6] [µM] | MIC [7] [µM] | MIC [8] [µM] | Ratio [9] | MIC [10] [µM] | MIC [11] [µM] | Ratio [12] | MIC [13] [µM] | MIC [14] [µM] | IC50 [15] [µM] | MIC [16] [µM] | MIC [17] [µM] | MIC [18] [µM] | MIC [19] [µM] | MIC [21] [µM] | further results
Cc1cc(NS(=O)(=O)c2ccc(N)cc2)no1 [SULFAMETHOXAZOLE] | 32 (≈ 8.11 µg/mL) | 8 (≈ 2.03 µg/mL) | 250 (≈ 63.3 µg/mL) | 500 (≈ 127 µg/mL) | 163.9 | 32 (≈ 8.11 µg/mL) | ≥ 500 | 4 (≈ 1.01 µg/mL) | 163.9 | 62.5 (≈ 15.8 µg/mL) | 500 (≈ 127 µg/mL) | 5.2 | ≥ 500 | 4 (≈ 1.01 µg/mL) | 2620 | 16 (≈ 4.05 µg/mL) | 32 (≈ 8.11 µg/mL) | 62.5 (≈ 15.8 µg/mL) | 16 (≈ 4.05 µg/mL) | 250 (≈ 63.3 µg/mL) | MIC50 [20]: 30 µg/mL (≈ 118 µM); MIC80 [20]: 30 µg/mL (≈ 118 µM); MIC [22]: ≥ 500 µM; MIC [23]: 250 µM (≈ 63.3 µg/mL); MIC [24]: ≥ 500 µM; MIC [25]: 250 µM (≈ 63.3 µg/mL); MIC [26]: 4 µM (≈ 1.01 µg/mL); Ratio [27]: 5.2
O=S(=O)(Nc1nccs1)c1ccc(/N=C/c2cc(Cl)ccc2O)cc1 | 62.5 (≈ 24.6 µg/mL) | 2 (≈ 0.788 µg/mL) | 31.2 (≈ 12.3 µg/mL) | > 500 | 78.2 | 62.5 (≈ 24.6 µg/mL) | ≥ 500 | 2 (≈ 0.788 µg/mL) | 78.2 | 125 (≈ 49.2 µg/mL) | 31.2 (≈ 12.3 µg/mL) | 10 | 500 (≈ 197 µg/mL) | 2 (≈ 0.788 µg/mL) | 313 | 4 (≈ 1.58 µg/mL) | 32 (≈ 12.6 µg/mL) | 31.2 (≈ 12.3 µg/mL) | 4 (≈ 1.58 µg/mL) | > 500 | MIC [28]: > 125 µM; MIC [29]: > 125 µM; MIC [30]: > 125 µM; MIC [31]: > 125 µM; MIC [32]: > 125 µM; MIC [22]: 500 µM (≈ 197 µg/mL); MIC [23]: > 125 µM; MIC [24]: 500 µM (≈ 197 µg/mL); MIC [25]: 31.2 µM (≈ 12.3 µg/mL); MIC [26]: 2 µM (≈ 0.788 µg/mL); MIC [33]: > 125 µM; MIC [34]: > 125 µM
